Measured values: ChEMBL document CHEMBL1275561, “In vitro activities of doripenem, a new broad-spectrum carbapenem, against recently collected clinical anaerobic isolates, with emphasis on the Bacteroides fragilis group” (2008)

Key:
Format in all cases: functional
[1] = tested on: Parabacteroides distasonis; test: Antimicrobial activity against Bacteroides distasonis by agar dilution method
How it was run: (§1)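 CLSI agar dilution on enriched brucella agar (5% lysed defibrinated sheep blood, 1 μg/ml vitamin K1), with drug plates made on the test day. Log-phase cells were adjusted to 0.5 McFarland, and about 10^5 CFU/spot was delivered by Steers replicator. Plates were incubated anaerobically at 37°C for 48 h. MIC was the lowest concentration giving a marked growth change versus the control plate. Controls were B. fragilis ATCC 25285 and B. thetaiotaomicron ATCC 29741.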

[2] = tested on: Bacteroides caccae; test: Antimicrobial activity against Bacteroides caccae assessed as resistant isolates by agar dilution method
How it was run: (§2)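 CLSI agar dilution on enriched brucella agar (5% lysed defibrinated sheep blood, 1 μg/ml vitamin K1), plates made on test day. Log-phase inocula adjusted to 0.5 McFarland; about 10^5 CFU/spot by Steers replicator. Incubated anaerobically at 37°C for 48 h. MIC was the lowest concentration giving a marked change in growth versus the drug-free control plate. Resistance rates used CLSI anaerobe breakpoints. Controls were B. fragilis ATCC 25285 and B. thetaiotaomicron ATCC 29741.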

[3] = tested on: Bacteroides caccae; test: Antimicrobial activity against Bacteroides caccae by agar dilution method; how it was run: as §1
[4] = tested on: Parabacteroides distasonis; test: Antimicrobial activity against Bacteroides distasonis assessed as resistant isolates by agar dilution method; how it was run: as §2
[5] = tested on: Bacteroides fragilis; test: Antimicrobial activity against Bacteroides fragilis by agar dilution method; how it was run: as §1
[6] = tested on: Bacteroides fragilis; test: Antimicrobial activity against Bacteroides fragilis assessed as resistant isolates by agar dilution method; how it was run: as §2
[7] = tested on: Bacteroides ovatus; test: Antimicrobial activity against Bacteroides ovatus by agar dilution method; how it was run: as §1
[8] = tested on: Bacteroides ovatus; test: Antimicrobial activity against Bacteroides ovatus assessed as resistant isolates by agar dilution method; how it was run: as §2
[9] = tested on: Bacteroides thetaiotaomicron; test: Antimicrobial activity against Bacteroides thetaiotaomicron by agar dilution method; how it was run: as §1
[10] = tested on: Bacteroides thetaiotaomicron; test: Antimicrobial activity against Bacteroides thetaiotaomicron assessed as resistant isolates by agar dilution method; how it was run: as §2
[11] = tested on: Bacteroides uniformis; test: Antimicrobial activity against Bacteroides uniformis by agar dilution method; how it was run: as §1
[12] = tested on: Bacteroides uniformis; test: Antimicrobial activity against Bacteroides uniformis assessed as resistant isolates by agar dilution method; how it was run: as §2
[13] = tested on: Phocaeicola vulgatus; test: Antimicrobial activity against Bacteroides vulgatus by agar dilution method; how it was run: as §1
[14] = tested on: Phocaeicola vulgatus; test: Antimicrobial activity against Bacteroides vulgatus assessed as resistant isolates by agar dilution method; how it was run: as §2
[15] = tested on: Bacteroides eggerthii; test: Antimicrobial activity against Bacteroides eggerthii by agar dilution method; how it was run: as §1
[16] = tested on: Bacteroides eggerthii; test: Antimicrobial activity against Bacteroides eggerthii assessed as resistant isolates by agar dilution method; how it was run: as §2
[17] = tested on: Parabacteroides merdae; test: Antimicrobial activity against Bacteroides merdae by agar dilution method; how it was run: as §1
[18] = tested on: Parabacteroides merdae; test: Antimicrobial activity against Bacteroides merdae assessed as resistant isolates by agar dilution method; how it was run: as §2
[19] = tested on: Bacteroides nordii; test: Antimicrobial activity against Bacteroides nordii by agar dilution method; how it was run: as §1
[20] = tested on: Bacteroides nordii; test: Antimicrobial activity against Bacteroides nordii assessed as resistant isolates by agar dilution method; how it was run: as §2
[21] = tested on: Clostridioides difficile; test: Antimicrobial activity against Clostridium difficile by agar dilution method
[22] = tested on: Clostridium perfringens; test: Antimicrobial activity against Clostridium perfringens by agar dilution method
[23] = tested on: [Clostridium] innocuum; test: Antimicrobial activity against Clostridium innocuum by agar dilution method
[24] = tested on: [Clostridium] innocuum; test: Antimicrobial activity against Clostridium innocuum assessed as resistant isolates by agar dilution method; details: pooled result: one value given for 4 cell lines, strains, targets or settings
[25] = tested on: Clostridium paraputrificum; test: Antimicrobial activity against Clostridium paraputrificum by agar dilution method
[26] = tested on: Clostridium subterminale; test: Antimicrobial activity against Clostridium subterminale by agar dilution method
[27] = tested on: Clostridium tertium; test: Antimicrobial activity against Clostridium tertium by agar dilution method
[28] = tested on: Finegoldia magna; test: Antimicrobial activity against Finegoldia magna by agar dilution method
How it was run: (§3)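 Gram-positive anaerobes were tested by CLSI agar dilution on brucella agar enriched with 5% lysed defibrinated sheep blood and 1 μg/ml vitamin K1. Inoculum was log-phase growth at 0.5 McFarland, about 10^5 CFU/spot by replicator. Incubation was anaerobic, 37°C, 48 h. MIC was the lowest concentration with a marked growth change versus the drug-free plate. Eubacterium lentum ATCC 43055 was the control, and tests were repeated if it fell outside the CLSI range.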

[29] = tested on: Finegoldia magna; test: Antimicrobial activity against Finegoldia magna assessed as resistant isolates by agar dilution method
How it was run: (§4)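 Agar dilution following CLSI on brucella agar with 5% lysed defibrinated sheep blood and 1 μg/ml vitamin K1, plates made on test day. Log-phase cells at 0.5 McFarland, about 10^5 CFU/spot by Steers replicator, 48 h anaerobic at 37°C. MIC read as the lowest concentration causing a marked growth change versus control. Resistance counted by CLSI anaerobe breakpoints. Eubacterium lentum ATCC 43055 served as control.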

[30] = tested on: Peptoniphilus asaccharolyticus; test: Antimicrobial activity against Peptoniphilus asaccharolyticus by agar dilution method; how it was run: as §3
[31] = tested on: Peptoniphilus asaccharolyticus; test: Antimicrobial activity against Peptoniphilus asaccharolyticus assessed as resistant isolates by agar dilution method; details: pooled result: one value given for 4 cell lines, strains, targets or settings; how it was run: as §4
[32] = tested on: Parvimonas micra; test: Antimicrobial activity against Micromonas micros by agar dilution method; how it was run: as §3
[33] = tested on: Anaerococcus prevotii; test: Antimicrobial activity against Anaerococcus prevotii by agar dilution method; how it was run: as §3
[34] = tested on: Peptostreptococcus sp.; test: Antimicrobial activity against Peptostreptococcus sp. by agar dilution method
How it was run: (§5)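 Log-phase isolates were adjusted to 0.5 McFarland, and about 10^5 CFU/spot was delivered by Steers replicator. Plates were incubated anaerobically at 37°C for 48 h. MIC was the lowest concentration giving a marked growth change versus the control plate. Eubacterium lentum ATCC 43055 was the QC strain, with repeats when out of range.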

[35] = tested on: Cutibacterium acnes; test: Antimicrobial activity against Propionibacterium acnes by agar dilution method; how it was run: as §5
[36] = tested on: Cutibacterium acnes; test: Antimicrobial activity against Propionibacterium acnes assessed as resistant isolates by agar dilution method; how it was run: as §4
[37] = tested on: Propionibacterium; test: Antimicrobial activity against Propionibacterium sp. by agar dilution method; how it was run: as §5
[38] = tested on: Propionibacterium; test: Antimicrobial activity against Propionibacterium sp. assessed as resistant isolates by agar dilution method; how it was run: as §4

CO[C@@]1(NC(=O)Cc2cccs2)C(=O)N2C(C(=O)O)=C(COC(N)=O)CS[C@@H]21 [CEFOXITIN]
1 µg/mL: MIC [22] | MIC50 [22] | MIC [28] | MIC50 [28] | MIC90 [28] | MIC [30] | MIC50 [30] | MIC [32] | MIC50 [32] | MIC [33] | MIC50 [33] | MIC [34] | MIC50 [34] | MIC [35] | MIC50 [35] | MIC90 [35] | MIC [37] | MIC50 [37] | MIC90 [37]
3%: Activity [6]
64 µg/mL: MIC90 [7] | MIC90 [9] | MIC90 [11] | MIC50 [23] | MIC50 [25] | MIC50 [26] | MIC50 [27]
8 µg/mL: MIC50 [13]
14.3%: Activity [8]
10.3%: Activity [10]
6.3%: Activity [2]
55.6%: Activity [24]
> 8 µg/mL: MIC [21]
128 µg/mL: MIC90 [23]
0%: Activity [16] | Activity [18] | Activity [20] | Activity [29] | Activity [31] | Activity [36] | Activity [38]
> 128 µg/mL: MIC90 [25] | MIC90 [26] | MIC90 [27]
6.7%: Activity [4]
32 µg/mL: MIC90 [1] | MIC90 [3] | MIC90 [5] | MIC50 [9] | MIC90 [13] | MIC90 [15] | MIC90 [17] | MIC90 [19]
4 µg/mL: MIC90 [22] | MIC90 [30] | MIC90 [32] | MIC90 [33] | MIC90 [34]
16 µg/mL: MIC50 [1] | MIC50 [3] | MIC50 [5] | MIC50 [7] | MIC50 [11] | MIC50 [15] | MIC50 [17] | MIC50 [19]
9.5%: Activity [12]
3.2%: Activity [14]

C[C@@H](O)[C@H]1C(=O)N2C(C(=O)O)=C(S[C@@H]3CN[C@H](C(=O)Nc4cccc(C(=O)O)c4)C3)[C@H](C)[C@H]12
2%: Activity [6]
0.25 µg/mL: MIC90 [22] | MIC90 [37]
2 µg/mL: MIC90 [3] | MIC90 [5] | MIC50 [9] | MIC90 [11] | MIC90 [13] | MIC90 [15] | MIC90 [17] | MIC90 [19] | MIC [21]
4 µg/mL: MIC90 [1] | MIC90 [7] | MIC90 [9] | MIC50 [23] | MIC50 [25] | MIC50 [26] | MIC50 [27]
0.5 µg/mL: MIC50 [3] | MIC50 [5] | MIC50 [11] | MIC50 [13] | MIC90 [30] | MIC90 [32] | MIC90 [33] | MIC90 [34]
0.125 µg/mL: MIC50 [28] | MIC90 [28] | MIC50 [30] | MIC50 [32] | MIC50 [33] | MIC50 [34]
2.9%: Activity [8]
0%: Activity [2] | Activity [4] | Activity [10] | Activity [12] | Activity [14] | Activity [16] | Activity [18] | Activity [20] | Activity [24] | Activity [29] | Activity [31] | Activity [36] | Activity [38]
8 µg/mL: MIC90 [23] | MIC90 [25] | MIC90 [26] | MIC90 [27]
0.06 µg/mL: MIC [22] | MIC50 [22] | MIC [35] | MIC50 [35] | MIC90 [35] | MIC [37] | MIC50 [37]
1 µg/mL: MIC50 [1] | MIC50 [7] | MIC50 [15] | MIC50 [17] | MIC50 [19]
